Here are results for eleven molecules from ChEMBL document CHEMBL1146470, “Highly hydroxylated triterpenes from Salvia kronenburgii” (J Nat Prod, 2004).

Converted amounts (≈) assume the structure as drawn.

One test deals with A2780. Kind of test: Cytotoxicity against human A2780 cells. It is filed as functional, cell-based. An outline of the steps:
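Run on the human ovarian cancer line A2780 by a previously described protocol, with actinomycin D at 2 μg/mL as the positive control.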

Another test has as its system EKVX. Put plainly: Cytotoxicity against human EKVX cells. The class given is functional. An outline of the steps: (§1)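 NCI 60-cell-line panel screen over a 5-log dose range; growth inhibition expressed as log GI50. Preceded by an NCI one-dose primary screen on three lines (H460, MCF7, SF-268) reported as growth percentages.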
In the next test the test system is RXF 393. Kind of test: Cytotoxicity against human RXF393 cells. It is filed as functional. An outline of the steps: as §1
In another test the test system is MCF7. Kind of test: Cytotoxicity against human MCF7 cells. The class given is functional.
The next test has as its system NCI-H460. Put plainly: Cytotoxicity against human H460 cells. It is filed as functional.
For the next test, the system named is SF-268. Put plainly: Cytotoxicity against human SF268 cells. The class given is functional.
Another test deals with T47D. Put plainly: Cytotoxicity against human T47D cells. It is filed as functional. An outline of the steps: as §1

In turn, `CC1(C)CC[C@]2(C)CC[C@]3(C)C(=C[C@@H](O)[C@@H]4[C@@]5(C)[C@H](O)[C@@H](O)[C@H](O)C(C)(C)[C@@H]5CC[C@]43C)[C@@H]2C1` gave an IC50 with A2780 of 27.9 µg/mL (≈ 58.8 µM).

`CC(=O)O[C@H]1[C@H](O)[C@@H](O)[C@]2(C)C3=CC=C4[C@@H]5CC(C)(C)CC[C@]5(C)CC[C@@]4(C)[C@]3(C)CC[C@H]2C1(C)C` registered an IC50 in the test on A2780 of 36.9 µg/mL (≈ 74 µM). The molecule `CC(=O)O[C@@H]1C[C@@]2(C)C(=CC[C@]3(C)[C@@H]2[C@H](O)C=C2[C@@H]4[C@@H](C)[C@H](C)CC[C@]4(C)CC[C@]23C)C(C)(C)[C@H]1O` registered an IC50 in the test with A2780 of 34.2 µg/mL (≈ 68.6 µM). In turn, `CC(=O)O[C@H]1[C@H](O)[C@@H](O)[C@]2(C)[C@H]3[C@H](O)C=C4[C@@H]5CC(C)(C)CC[C@]5(C)CC[C@@]4(C)[C@]3(C)CC[C@H]2C1(C)C` showed an IC50 with A2780 of 38.5 µg/mL (≈ 74.5 µM). Turning to `CC(=O)O[C@H]1[C@H](O)C[C@]2(C)C3=CC=C4[C@@H]5[C@@H](C)[C@@](C)(O)CC[C@]5(C)CC[C@@]4(C)[C@]3(C)CC[C@H]2C1(C)C`, in the test with A2780, the midpoint of inhibition, the IC50, lay at 33.3 µg/mL (≈ 66.8 µM). The same measure, in the same setting: in the case of `CC(=O)O[C@H]1[C@H](O)[C@@H](O)[C@]2(C)[C@H]3C(=O)C=C4[C@@H]5[C@@H](C)[C@H](C)CC[C@]5(C)CC[C@@]4(C)[C@]3(C)CC[C@H]2C1(C)C` it was 26 µg/mL (≈ 50.5 µM). For the molecule `C[C@H]1[C@H](C)CC[C@]2(C)CC[C@]3(C)C(=C[C@@H](O)[C@@H]4[C@@]5(C)[C@H](O)[C@@H](O)[C@H](O)C(C)(C)[C@@H]5CC[C@]43C)[C@H]12`, the results for the GI50 in the test with EKVX, with RXF 393 and with T47D were 21.9 nM, 363 nM and 18600 nM, respectively. Besides, the IC50 in the test with A2780 worked out at 27.7 µg/mL (≈ 58.3 µM). The Activity in the test with MCF7 was -25%; in the test on NCI-H460, -45%; in the test with SF-268, 18%.

`CC(=O)O[C@H]1[C@H](O)[C@@H](O)[C@]2(C)[C@H]3[C@H](O)C=C4[C@@H]5[C@@H](C)[C@H](C)CC[C@]5(C)CC[C@@]4(C)[C@]3(C)CC[C@H]2C1(C)C` gave an IC50 with A2780 of 32.5 µg/mL (≈ 62.9 µM). For `CC(=O)O[C@H]1[C@H](O)[C@@H](O)[C@]2(C)C3=CC=C4[C@@H]5[C@@H](C)[C@H](C)CC[C@]5(C)CC[C@@]4(C)[C@]3(C)CC[C@H]2C1(C)C`, in the test on A2780, 37.5 µg/mL (≈ 75.2 µM) corresponded to half-maximal inhibition (IC50). For `CC1(C)C[C@H]2C3=C[C@@H](O)[C@@H]4[C@@]5(C)CC[C@H](O)C(C)(C)[C@@H]5CC[C@@]4(C)[C@@]3(C)CC[C@@]2(C)C[C@H]1O` [SALVINEMOROL], 8.6 µg/mL (≈ 18.7 µM) corresponded to half-maximal inhibition with A2780 (IC50).

The molecule `C[C@H]1[C@H](C)[C@H]2C3=C[C@@H](O)[C@@H]4[C@@]5(C)CC[C@H](O)C(C)(C)[C@@H]5CC[C@@]4(C)[C@]3(C)CC[C@@]2(C)C[C@H]1O` [SALVISTAMINEOL] registered an IC50 with A2780 of 21 µg/mL (≈ 45.8 µM).
